Measured values as given in ChEMBL document CHEMBL4837217, “Design, synthesis, in vitro and in vivo biological evaluation of pyranone-piperazine analogs as potent antileishmanial agents” (Eur J Med Chem, 2021).
The source made the active and inactive calls. No cut-off for these calls is given here.

Legend:
Leishmania donovani [1] = assay: Antileishmanial activity against amastigote stage of Leishmania donovani MHOM/IN/80/Dd8 harboring luciferase gene infected in mouse J774 cells assessed as parasite growth inhibition at 50 uM incubated for 72 hrs by Steady-Glo reagent based luciferase assay; type: functional; settings: MHOM/IN/80/Dd8, J774
Summary of the method: (§1)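 J774 murine macrophages, 4 × 10⁴ cells/well in RPMI with 10% FBS for 24 h, are infected for 24 h at 37 °C, 5% CO₂ with stationary-phase luciferase-transfected L. donovani Dd8 promastigotes at a 1:8 macrophage:parasite ratio. Compounds are dissolved in DMSO. Luminescence is read after Steady-Glo is added in PBS. IC₅₀ is taken from a four-parameter Hill nonlinear regression. Miltefosine is the reference.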

Leishmania donovani [2] = assay: Antileishmanial activity against log phase of Leishmania donovani MHOM/IN/80/Dd8 promastigotes assessed as reduction in cell viability by MTT assay; type: functional, organism-based; settings: time 12-72 hrs, TDE = time-dependent effect
Leishmania donovani [3] = assay: Antileishmanial activity against log phase of Leishmania donovani MHOM/IN/80/Dd8 promastigotes assessed as reduction in cell viability at 25 uM incubated for 72 hrs by MTT assay; type: functional
Summary of the method: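 Log-phase luciferase-transfected L. donovani Dd8 promastigotes (M199 + 10% FBS, 24 °C) treated with compounds at 25 and 50 µM in DMSO, with 0.1% DMSO vehicle control. After 72 h, MTT added 4 h. Formazan dissolved in DMSO, read at 570 nm. Percent inhibition reported as mean ± SD of at least three independent experiments in replicate.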

Leishmania donovani [4] = assay: Induction of apoptosis in Leishmania donovani MHOM/IN/80/Dd8 promastigotes assessed as early apoptotic cells at 50 uM measured after 72 hrs by Alexa fluor488-AnnexinV/PI staining based FACSCalibur flow cytometry analysis (reference value: 10.3%); type: functional
Leishmania donovani [5] = assay: Antileishmanial activity against amastigote stage of Leishmania donovani MHOM/IN/80/Dd8 harboring luciferase gene infected in mouse J774 cells assessed as parasite killing at 50 to 100 uM incubated for 72 hrs by Steady-Glo reagent based luciferase assay; type: functional; settings: dose 50-100 µM; summary of the method: as §1
Splenocyte = assay: Immunomodulatory activity in BALB/c mouse infected with Leishmania donovani amastigotes assessed as decrease in TGF-beta level in splenocytes supernatants at 50 mg/kg, ip for 5 days; type: functional, organism-based; settings: time 5.0 day
Leishmania donovani [6] = assay: Induction of apoptosis in Leishmania donovani MHOM/IN/80/Dd8 promastigotes assessed as increase in cytochrome c release by measuring decrease in cytochrome c level in mitochondria at 50 uM incubated for 12 to 72 hrs by Western blot analysis; type: functional, organism-based; settings: time 12-72 hrs
Summary of the method: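 Promastigotes treated with 50 µM for 12, 24, 48 and 72 h, then washed in PBS. Cell fractionation buffer applied 10 min on ice, cells homogenized, centrifuged 10,000 × g for 25 min at 4 °C. Cytosolic and mitochondrial fractions immunoblotted for cytochrome c. Loading controls were actin (cytosol) and COX-4 (mitochondria).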

Leishmania donovani [7] = assay: Antileishmanial activity against Leishmania donovani MHOM/IN/80/Dd8 infected in BALB/c mouse assessed as reduction in intracellular amastigote burden in spleen at 50 mg/kg, ip for 5 days and measured at 1 week post-treatment by Giemsa staining based assay relative to control; type: functional; settings: MHOM/IN/80/Dd8, ip, 288 h, time 12 day
Summary of the method: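 Female BALB/c mice (20–25 g), 5/group, infected iv with 2 × 10^7 stationary-phase L. donovani promastigotes. Infection confirmed at 2 wk, then 50 mg/kg ip daily for 5 consecutive days. Vehicle was 5% DMSO. Sacrificed day 7 post-treatment. Giemsa-stained liver/spleen impression smears counted as amastigotes/1000 nucleated cells, expressed as LDU (amastigotes per nucleated cell × organ weight in mg), compared with untreated infected controls.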

Leishmania donovani [8] = assay: Induction of apoptosis in Leishmania donovani MHOM/IN/80/Dd8 promastigotes assessed as early apoptotic cells at 50 uM measured after 24 hrs by Alexa fluor488-AnnexinV/PI staining based FACSCalibur flow cytometry analysis (reference value: 10.3%); type: functional
Leishmania donovani [9] = assay: Induction of mitochondrial membrane potential dysfunction in Leishmania donovani MHOM/IN/80/Dd8 promastigotes assessed as cells with mitochondrial depolarization at 50 uM incubated for 72 hrs by JC1 staining based flow cytometry (reference value: 3.63%); type: functional
Leishmania donovani [10] = assay: Induction of apoptosis in Leishmania donovani MHOM/IN/80/Dd8 promastigotes assessed as late apoptotic cells at 50 uM measured after 24 hrs by Alexa fluor488-AnnexinV/PI staining based FACSCalibur flow cytometry analysis (reference value: 0.7%); type: functional

N#Cc1c(N2CCN(c3ccccc3O)CC2)cc(-c2ccccc2)oc1=O
inhibition at 50 µM (Leishmania donovani [1]): 95.7%
Activity (Leishmania donovani [2]): Tde
inhibition at 25 µM (Leishmania donovani [3]): 82.7%
Activity (Leishmania donovani [4]): 41.4%
Activity (Leishmania donovani [5]): >89%
Activity (Splenocyte): inactive
Activity (Leishmania donovani [6]): Active
inhibition in vivo at 50 mg/kg (Leishmania donovani [7]): 56.9%
Activity (Leishmania donovani [8]): 15.4%
Activity (Leishmania donovani [9]): 86.9%
Activity (Leishmania donovani [10]): 1.2%
